This note sets out measurements from ChEMBL document CHEMBL2057204, “Synthesis, biological evaluation, and molecular docking studies of N-((1,3-diphenyl-1H-pyrazol-4-yl)methyl)aniline derivatives as novel anticancer agents” (Bioorg Med Chem, 2012).

The test system of assay [1] is MCF7. The experiment in a line: Antiproliferative activity against human MCF7 cells after 48 hrs by MTT assay. The conditions noted are these: MCF7, 48 h. In kind it is functional, cell-based. An outline of the steps: (§1)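 Cells grown to log phase in RPMI 1640 with 10% FBS, diluted to 2 × 10⁴ cells/mL in complete medium and seeded into 96-well plates. Plates held 24 h at 37 °C, 5% CO₂ before compound exposure. After a 4 h incubation, absorbance read at 570 nm on a microplate reader. Three replicate wells per concentration; each assay run at least three times; IC₅₀ reported.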
On the technique in general: Tetrazolium assays rely on reduction of a dye to a coloured formazan, in cell work by metabolically active cells.

The test system of assay [2] is B16-F10. The experiment in a line: Antiproliferative activity against mouse B16F10 cells after 48 hrs by MTT assay. The conditions noted are these: B16-F10, 48 h. It is filed as functional, cell-based. An outline of the steps:
as §1

For assay [3], the target named is Cyclin-dependent kinase 2/cyclin E1 (Homo sapiens, UniProt P24941). The experiment in a line: Inhibition of CDK2/cyclin E. In kind it is protein-complex assay.

As a reminder, the IC50 is the midpoint of a concentration-inhibition curve. A lower IC50 goes with inhibition by little substance. Consider `Fc1ccc(NCc2cn(-c3ccccc3)nc2-c2ccc(Cl)cc2)cc1`, for which the IC50 in assay [1] is 1.88 µM; in assay [2], 2.12 µM; in assay [3], 0.98 µM.
`Clc1ccc(NCc2cn(-c3ccccc3)nc2-c2ccc(Cl)cc2)cc1`: the values for the IC50 in assay [1], in assay [2] and in assay [3] were 2.28 µM, 2.45 µM and 1.18 µM, respectively.
In the case of `Clc1ccc(-c2nn(-c3ccccc3)cc2CNc2ccc(Br)cc2)cc1`, the IC50 in assay [1] stood at 2.62 µM; in assay [2] it was 3.01 µM; in assay [3], 1.85 µM.
For the compound `Cc1ccc(NCc2cn(-c3ccccc3)nc2-c2ccc(Cl)cc2)cc1`, the figures for the IC50 in assay [1], in assay [2] and in assay [3] were 3.11 µM, 3.48 µM and 2.08 µM, respectively.
The like results for `Fc1ccc(NCc2cn(-c3ccccc3)nc2-c2ccc(Br)cc2)cc1` were, in that order, 3.96 µM, 4.18 µM and 2.36 µM.
As for `Clc1ccc(NCc2cn(-c3ccccc3)nc2-c2ccc(Br)cc2)cc1`, the results for the IC50 in assay [1], in assay [2] and in assay [3] were 4.15 µM, 4.29 µM and 2.56 µM, respectively.
For the compound `Brc1ccc(NCc2cn(-c3ccccc3)nc2-c2ccc(Br)cc2)cc1`, the values for the IC50 in assay [1], in assay [2] and in assay [3] were 5 µM, 5.27 µM and 2.78 µM, respectively.
The like results for `Cc1ccc(NCc2cn(-c3ccccc3)nc2-c2ccc(Br)cc2)cc1` were, in that order, 5.38 µM, 5.98 µM and 3.02 µM.
The like results for `Cc1ccc(-c2nn(-c3ccccc3)cc2CNc2ccc(F)cc2)cc1` were, in that order, 5.88 µM, 5.67 µM and 3.6 µM.
In the case of `Cc1ccc(-c2nn(-c3ccccc3)cc2CNc2ccc(Cl)cc2)cc1`, the values for the IC50 in assay [1], in assay [2] and in assay [3] were 6.02 µM, 6.01 µM and 3.89 µM, respectively.
As for `Cc1ccc(-c2nn(-c3ccccc3)cc2CNc2ccc(Br)cc2)cc1`, the IC50 in assay [1] worked out at 6.89 µM; in assay [2], 6.76 µM; in assay [3], 4.15 µM.
As for `Cc1ccc(NCc2cn(-c3ccccc3)nc2-c2ccc(C)cc2)cc1`, the results for the IC50 in assay [1], in assay [2] and in assay [3] were 7.26 µM, 7.38 µM and 4.55 µM, respectively.
On to `COc1ccc(-c2nn(-c3ccccc3)cc2CNc2ccc(F)cc2)cc1`, for which the IC50 in assay [1] was determined as 5.98 µM; in assay [2] it was 6.58 µM; in assay [3] it was 4.02 µM.
In the case of `COc1ccc(-c2nn(-c3ccccc3)cc2CNc2ccc(Cl)cc2)cc1`, the IC50 in assay [1] is 6.25 µM; in assay [2], 7.18 µM; in assay [3] it was 4.28 µM.
For `COc1ccc(-c2nn(-c3ccccc3)cc2CNc2ccc(Br)cc2)cc1`, in that order: 7.02 µM, 8.06 µM and 4.96 µM.
With `COc1ccc(-c2nn(-c3ccccc3)cc2CNc2ccc(C)cc2)cc1`, the IC50 is 8.16 µM in assay [1], 8.38 µM in assay [2] and 5.06 µM in assay [3].
Take `Cn1cnc2c(NCc3ccccc3)nc(NCCO)nc21` [OLOMOUCINE]: the IC50 in assay [1] came out at 130 µM; in assay [2] it was 105 µM.
